The source of these data is ChEMBL document CHEMBL1155278, “3,4-Diaryl-isoxazoles and -imidazoles as potent dual inhibitors of p38alpha mitogen activated protein kinase and casein kinase 1delta” (J Med Chem, 2009).

For experiment [1], the target named is Serine/threonine-protein kinase PAK 5 (Homo sapiens) (UniProt Q9P286). In words: Inhibition of PAK5 assessed as residual activity at 10 uM by Cherenkov counting relative to control in presence of 20 uM ATP.
The target in experiment [2] is Serine/threonine-protein kinase pim-2 (Homo sapiens) (UniProt Q9P1W9). Description: Inhibition of PIM2 assessed as residual activity at 10 uM by Cherenkov counting relative to control in presence of 5 uM ATP.
In experiment [3] the target is Tyrosine-protein kinase Yes (Homo sapiens) (UniProt P07947). Description: Inhibition of YES1 assessed as residual activity at 10 uM by Cherenkov counting relative to control in presence of 20 uM ATP. A digest of the protocol: (§1)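 Single-concentration profiling at 10 μM in a 78-kinase panel. Kinase activity is expressed as a percentage of control assays run without compound.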
Chain of Tyrosine-protein kinase Yes (Homo sapiens) (P07947 2-543 limits assumed): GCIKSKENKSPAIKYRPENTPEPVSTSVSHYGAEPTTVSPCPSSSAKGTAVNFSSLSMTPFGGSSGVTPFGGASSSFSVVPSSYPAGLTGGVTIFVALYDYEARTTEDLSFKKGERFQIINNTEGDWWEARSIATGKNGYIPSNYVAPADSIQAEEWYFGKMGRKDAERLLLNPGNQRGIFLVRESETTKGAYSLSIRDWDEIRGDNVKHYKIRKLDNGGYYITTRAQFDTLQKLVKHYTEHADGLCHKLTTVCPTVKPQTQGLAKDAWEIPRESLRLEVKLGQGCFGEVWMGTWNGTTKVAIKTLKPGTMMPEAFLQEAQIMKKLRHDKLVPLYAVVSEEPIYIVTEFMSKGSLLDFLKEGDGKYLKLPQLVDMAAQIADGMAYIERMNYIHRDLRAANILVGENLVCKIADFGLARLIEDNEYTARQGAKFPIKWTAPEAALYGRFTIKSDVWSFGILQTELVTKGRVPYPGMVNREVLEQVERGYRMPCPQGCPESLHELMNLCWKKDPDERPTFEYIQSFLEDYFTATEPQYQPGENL

Experiment [4] concerns the target 3-phosphoinositide-dependent protein kinase 1 (Homo sapiens) (UniProt O15530). Description: Inhibition of PDK1 assessed as residual activity at 10 uM by Cherenkov counting relative to control in presence of 20 uM ATP.
Experiment [5] concerns the target Calcium/calmodulin-dependent protein kinase kinase 2 (Homo sapiens) (UniProt Q96RR4). In words: Inhibition of CAMKKbeta assessed as residual activity at 10 uM by Cherenkov counting relative to control. A digest of the protocol: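 Single-point profiling at 10 µM in a panel of 78 protein kinases. Kinase activity is expressed as a percentage relative to control assays without compound.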

For experiment [6], the target named is T1, Serine/threonine-protein kinase 3 (Homo sapiens) (UniProt Q13188).
T1 sequence (whole entry): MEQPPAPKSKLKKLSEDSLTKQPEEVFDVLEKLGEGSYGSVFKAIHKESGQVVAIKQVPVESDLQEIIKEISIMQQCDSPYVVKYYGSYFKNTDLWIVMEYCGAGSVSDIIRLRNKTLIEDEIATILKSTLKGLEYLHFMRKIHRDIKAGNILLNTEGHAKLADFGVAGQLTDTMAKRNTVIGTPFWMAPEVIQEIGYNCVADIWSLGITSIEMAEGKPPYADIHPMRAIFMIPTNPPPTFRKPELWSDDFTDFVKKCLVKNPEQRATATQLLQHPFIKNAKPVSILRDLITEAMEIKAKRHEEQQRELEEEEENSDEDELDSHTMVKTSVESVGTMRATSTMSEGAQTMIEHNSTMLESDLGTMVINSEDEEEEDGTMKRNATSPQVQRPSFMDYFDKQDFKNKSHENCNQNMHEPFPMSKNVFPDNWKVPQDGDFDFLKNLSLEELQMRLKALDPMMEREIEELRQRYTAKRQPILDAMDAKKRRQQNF
In words: Inhibition of MST2 assessed as residual activity at 10 uM by Cherenkov counting relative to control in presence of 20 uM ATP.

Experiment [7] addresses Maternal embryonic leucine zipper kinase (Homo sapiens) (UniProt Q14680). Description: Inhibition of MELK assessed as residual activity at 10 uM by Cherenkov counting relative to control in presence of 50 uM ATP.
For experiment [8], the target named is Serine/threonine-protein kinase PLK1 (Homo sapiens) (UniProt P53350). Description: Inhibition of okadaic acid-induced PLK1 assessed as residual activity at 10 uM by Cherenkov counting relative to control in presence of 5 uM ATP. A digest of the protocol: as §1
Chain of Serine/threonine-protein kinase PLK1 (Homo sapiens) (P53350 whole entry): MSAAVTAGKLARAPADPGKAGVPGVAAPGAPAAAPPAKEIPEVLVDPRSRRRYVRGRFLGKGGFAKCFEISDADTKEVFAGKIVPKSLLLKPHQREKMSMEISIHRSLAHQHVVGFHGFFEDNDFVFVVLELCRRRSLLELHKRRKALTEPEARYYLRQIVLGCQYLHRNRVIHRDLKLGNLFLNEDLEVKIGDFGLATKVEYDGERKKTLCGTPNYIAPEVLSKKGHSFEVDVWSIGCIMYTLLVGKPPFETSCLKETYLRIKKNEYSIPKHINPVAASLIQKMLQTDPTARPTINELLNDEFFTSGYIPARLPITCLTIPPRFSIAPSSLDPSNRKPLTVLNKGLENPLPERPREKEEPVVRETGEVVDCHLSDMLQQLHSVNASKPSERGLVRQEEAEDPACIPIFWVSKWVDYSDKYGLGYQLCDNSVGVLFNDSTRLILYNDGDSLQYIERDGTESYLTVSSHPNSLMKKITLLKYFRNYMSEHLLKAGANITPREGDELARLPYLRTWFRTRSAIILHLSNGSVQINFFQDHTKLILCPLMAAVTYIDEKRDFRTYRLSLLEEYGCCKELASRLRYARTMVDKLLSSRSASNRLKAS
For experiment [9], the target named is Calcium/calmodulin-dependent protein kinase type 1 (Homo sapiens) (UniProt Q14012). Description: Inhibition of CAMK1 assessed as residual activity at 0.1 uM by Cherenkov counting relative to control in presence of 50 uM ATP. A digest of the protocol:
(§2)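 Single-concentration screen at 0.1 µM across a panel of 76 protein kinases. Each kinase was run at an ATP concentration approximating its ATP Km. Results are % mean residual activity versus control assays without compound (n = 3 ± SD).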

Experiment [10] concerns the target Mitogen-activated protein kinase 15 (Homo sapiens) (UniProt Q8TD08). In words: Inhibition of ERK8 assessed as residual activity at 0.1 uM by Cherenkov counting relative to control in presence of 5 uM ATP. A digest of the protocol:
as §2

Experiment [11] concerns the target Ribosomal protein S6 kinase beta-1 (Homo sapiens) (UniProt P23443). Description: Inhibition of S6K1 assessed as residual activity at 0.1 uM by Cherenkov counting relative to control in presence of 20 uM ATP. A digest of the protocol: (§3)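 Single-concentration screen at 0.1 μM in a 76-kinase panel. ATP for each kinase was set near its Km for ATP. Residual activity is given as a percentage of control assays without compound, mean of n = 3 ± SD.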

The target of experiment [12] is Mitogen-activated protein kinase 12 (Homo sapiens) (UniProt P53778). In words: Inhibition of p38-gamma assessed as residual activity at 0.1 uM by Cherenkov counting relative to control. A digest of the protocol: as §3
Chain of Mitogen-activated protein kinase 12 (Homo sapiens) (P53778 whole entry): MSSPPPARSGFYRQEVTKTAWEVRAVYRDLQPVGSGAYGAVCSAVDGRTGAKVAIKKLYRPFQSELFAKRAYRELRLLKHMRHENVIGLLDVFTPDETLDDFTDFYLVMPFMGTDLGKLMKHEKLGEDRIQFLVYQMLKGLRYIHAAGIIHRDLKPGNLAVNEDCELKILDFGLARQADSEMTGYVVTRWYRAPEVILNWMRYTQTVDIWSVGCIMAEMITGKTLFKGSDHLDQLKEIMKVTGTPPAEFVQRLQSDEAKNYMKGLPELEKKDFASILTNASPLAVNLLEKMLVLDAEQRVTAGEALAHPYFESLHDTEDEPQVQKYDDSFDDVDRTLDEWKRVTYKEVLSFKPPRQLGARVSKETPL
The target of experiment [13] is Mitogen-activated protein kinase 9 (Homo sapiens) (UniProt P45984). Description: Inhibition of JNK2 at 0.1 uM by Cherenkov counting in presence of 20 uM ATP. A digest of the protocol:
(§4)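 Single-concentration selectivity screen at 0.1 μM against a panel of 76 protein kinases. Each kinase was run at an ATP level approximating its Km for ATP. Output is mean residual activity as % of the control assay without compound, n = 3 ± SD.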

The target in experiment [14] is T2, Serine/threonine-protein kinase Chk1 (Homo sapiens) (UniProt O14757).
T2 sequence (whole entry): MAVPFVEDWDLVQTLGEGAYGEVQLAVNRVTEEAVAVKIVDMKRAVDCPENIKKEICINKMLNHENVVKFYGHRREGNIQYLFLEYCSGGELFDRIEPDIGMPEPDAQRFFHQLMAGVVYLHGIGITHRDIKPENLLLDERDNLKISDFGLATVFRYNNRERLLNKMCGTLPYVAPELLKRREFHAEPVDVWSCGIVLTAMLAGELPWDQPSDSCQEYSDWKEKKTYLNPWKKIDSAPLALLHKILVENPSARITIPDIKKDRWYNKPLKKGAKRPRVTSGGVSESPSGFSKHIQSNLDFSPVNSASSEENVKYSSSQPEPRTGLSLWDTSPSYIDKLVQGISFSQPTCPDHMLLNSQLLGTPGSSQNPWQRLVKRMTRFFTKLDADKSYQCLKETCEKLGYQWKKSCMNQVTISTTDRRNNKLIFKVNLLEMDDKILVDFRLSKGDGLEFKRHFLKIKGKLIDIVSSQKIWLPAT
In words: Inhibition of CHK1 assessed as residual activity at 0.1 uM by Cherenkov counting relative to control in presence of 20 uM ATP. A digest of the protocol: as §2

Experiment [15] deals with MAP kinase-interacting serine/threonine-protein kinase 2 (Homo sapiens) (UniProt Q9HBH9). Description: Inhibition of MNK2 assessed as residual activity at 0.1 uM by Cherenkov counting relative to control in presence of 50 uM ATP. A digest of the protocol: as §4
Chain of MAP kinase-interacting serine/threonine-protein kinase 2 (Homo sapiens) (Q9HBH9 whole entry, looked up): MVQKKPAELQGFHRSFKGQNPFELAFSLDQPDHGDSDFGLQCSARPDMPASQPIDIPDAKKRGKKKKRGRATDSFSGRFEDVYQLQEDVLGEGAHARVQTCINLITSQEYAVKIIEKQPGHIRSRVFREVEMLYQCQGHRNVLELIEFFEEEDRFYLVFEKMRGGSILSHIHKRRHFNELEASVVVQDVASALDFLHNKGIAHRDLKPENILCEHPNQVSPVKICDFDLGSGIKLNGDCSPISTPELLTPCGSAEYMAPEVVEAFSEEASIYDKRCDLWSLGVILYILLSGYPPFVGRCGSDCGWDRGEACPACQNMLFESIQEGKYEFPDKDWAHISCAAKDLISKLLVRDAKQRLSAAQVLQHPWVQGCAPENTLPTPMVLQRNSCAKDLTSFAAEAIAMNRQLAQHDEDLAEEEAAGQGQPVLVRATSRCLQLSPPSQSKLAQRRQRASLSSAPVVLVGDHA

Chain of Serine/threonine-protein kinase PAK 5 (Homo sapiens) (Q9P286 whole entry, looked up): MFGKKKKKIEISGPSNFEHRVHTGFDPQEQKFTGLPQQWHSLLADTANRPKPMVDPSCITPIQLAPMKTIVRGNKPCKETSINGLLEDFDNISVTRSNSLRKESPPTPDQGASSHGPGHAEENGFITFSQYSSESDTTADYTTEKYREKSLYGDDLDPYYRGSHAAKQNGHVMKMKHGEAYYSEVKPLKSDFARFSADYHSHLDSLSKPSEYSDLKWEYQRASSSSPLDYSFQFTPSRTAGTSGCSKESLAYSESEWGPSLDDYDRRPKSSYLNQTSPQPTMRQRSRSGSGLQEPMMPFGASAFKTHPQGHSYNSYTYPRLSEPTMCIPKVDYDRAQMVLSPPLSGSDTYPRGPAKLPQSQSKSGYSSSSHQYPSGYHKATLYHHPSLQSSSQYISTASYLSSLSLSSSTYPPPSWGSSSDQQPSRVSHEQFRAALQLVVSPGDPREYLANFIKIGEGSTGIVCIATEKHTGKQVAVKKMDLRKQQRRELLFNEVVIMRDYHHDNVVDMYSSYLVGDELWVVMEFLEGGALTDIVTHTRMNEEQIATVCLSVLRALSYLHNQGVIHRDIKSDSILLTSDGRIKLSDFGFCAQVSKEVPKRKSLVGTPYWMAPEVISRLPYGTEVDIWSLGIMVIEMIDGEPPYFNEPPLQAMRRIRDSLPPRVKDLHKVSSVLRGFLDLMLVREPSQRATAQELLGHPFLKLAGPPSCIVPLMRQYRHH
Chain of 3-phosphoinositide-dependent protein kinase 1 (Homo sapiens) (O15530 whole entry, looked up): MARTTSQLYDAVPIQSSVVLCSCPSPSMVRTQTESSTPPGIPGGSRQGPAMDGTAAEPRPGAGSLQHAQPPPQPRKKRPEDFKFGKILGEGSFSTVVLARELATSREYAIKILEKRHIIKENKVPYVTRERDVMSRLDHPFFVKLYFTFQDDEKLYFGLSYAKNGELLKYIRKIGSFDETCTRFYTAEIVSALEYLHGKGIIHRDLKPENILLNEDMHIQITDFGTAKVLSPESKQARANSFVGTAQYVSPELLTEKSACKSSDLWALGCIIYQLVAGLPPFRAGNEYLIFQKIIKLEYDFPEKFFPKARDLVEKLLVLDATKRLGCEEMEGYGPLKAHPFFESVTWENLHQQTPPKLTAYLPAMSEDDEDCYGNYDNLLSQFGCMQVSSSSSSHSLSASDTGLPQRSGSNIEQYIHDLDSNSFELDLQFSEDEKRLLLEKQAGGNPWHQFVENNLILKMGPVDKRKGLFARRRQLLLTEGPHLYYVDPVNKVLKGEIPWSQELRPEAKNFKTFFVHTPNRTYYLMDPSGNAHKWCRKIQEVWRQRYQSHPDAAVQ
Chain of Mitogen-activated protein kinase 9 (Homo sapiens) (P45984 whole entry, looked up): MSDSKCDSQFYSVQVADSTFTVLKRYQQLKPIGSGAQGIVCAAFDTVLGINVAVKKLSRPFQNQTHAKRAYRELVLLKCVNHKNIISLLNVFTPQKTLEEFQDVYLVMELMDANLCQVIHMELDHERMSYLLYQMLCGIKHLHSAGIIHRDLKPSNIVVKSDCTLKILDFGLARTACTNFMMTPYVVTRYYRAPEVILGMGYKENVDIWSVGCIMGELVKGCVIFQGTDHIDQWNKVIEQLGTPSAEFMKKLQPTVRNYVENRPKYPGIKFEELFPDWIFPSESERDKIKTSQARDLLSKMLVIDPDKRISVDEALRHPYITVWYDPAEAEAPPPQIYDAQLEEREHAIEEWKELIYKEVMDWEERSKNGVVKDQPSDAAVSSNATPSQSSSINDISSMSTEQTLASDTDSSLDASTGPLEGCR
Chain of Mitogen-activated protein kinase 15 (Homo sapiens) (Q8TD08 whole entry): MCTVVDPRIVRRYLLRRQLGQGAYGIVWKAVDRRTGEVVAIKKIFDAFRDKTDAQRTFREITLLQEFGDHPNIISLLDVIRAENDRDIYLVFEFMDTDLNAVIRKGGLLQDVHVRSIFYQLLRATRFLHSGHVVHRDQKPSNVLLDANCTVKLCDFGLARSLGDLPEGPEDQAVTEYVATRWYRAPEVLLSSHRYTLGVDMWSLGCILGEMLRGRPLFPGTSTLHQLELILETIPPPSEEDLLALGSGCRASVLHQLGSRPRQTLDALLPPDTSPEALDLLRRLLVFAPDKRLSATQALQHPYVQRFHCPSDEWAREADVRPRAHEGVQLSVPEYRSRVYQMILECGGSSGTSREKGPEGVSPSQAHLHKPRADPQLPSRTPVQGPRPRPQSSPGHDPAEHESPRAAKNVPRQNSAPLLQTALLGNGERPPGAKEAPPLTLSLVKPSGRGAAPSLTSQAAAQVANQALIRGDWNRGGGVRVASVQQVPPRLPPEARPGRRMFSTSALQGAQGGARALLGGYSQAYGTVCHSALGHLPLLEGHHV
Chain of Calcium/calmodulin-dependent protein kinase kinase 2 (Homo sapiens) (Q96RR4 2-588 limits assumed): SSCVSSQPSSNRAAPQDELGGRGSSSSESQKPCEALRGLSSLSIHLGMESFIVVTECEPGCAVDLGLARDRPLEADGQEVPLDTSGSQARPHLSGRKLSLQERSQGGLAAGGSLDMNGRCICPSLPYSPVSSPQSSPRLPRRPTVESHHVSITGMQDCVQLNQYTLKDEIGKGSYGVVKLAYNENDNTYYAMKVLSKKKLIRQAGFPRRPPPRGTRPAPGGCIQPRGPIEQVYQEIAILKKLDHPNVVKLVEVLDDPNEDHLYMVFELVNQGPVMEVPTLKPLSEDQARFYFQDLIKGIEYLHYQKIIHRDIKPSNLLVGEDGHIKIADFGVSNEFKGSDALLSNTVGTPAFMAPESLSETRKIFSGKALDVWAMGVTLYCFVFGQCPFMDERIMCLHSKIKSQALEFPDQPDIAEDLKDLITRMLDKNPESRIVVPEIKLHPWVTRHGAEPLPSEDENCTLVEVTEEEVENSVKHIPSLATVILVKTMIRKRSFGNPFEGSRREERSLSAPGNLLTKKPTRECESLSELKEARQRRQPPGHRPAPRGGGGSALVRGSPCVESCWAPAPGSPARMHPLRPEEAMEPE

Turning to `CC(C)c1noc(-c2ccc(F)cc2)c1-c1ccncc1`, the Activity in experiment [1] stood at 94%; in experiment [2], 96%; in experiment [3], 101%; in experiment [4], 85%; in experiment [5], 97%; in experiment [6] it was 95%. The values for the Activity in [7] and in experiment [8] were 108% and 105%, respectively.

Take `CC(C)c1onc(-c2ccc(F)cc2)c1-c1ccncc1`: the Activity in experiment [1] was 98%; in experiment [2], 105%; in [3], 82%; in [4], 82%; in experiment [5], 99%; in experiment [6] it was 95%. Further, the Activity in experiment [7] amounted to 78%; in experiment [8] it was 104%.

Take `COc1ccc(/C=C/C(=O)Nc2cc(-c3[nH]c(SC)nc3-c3ccc(F)cc3)ccn2)c(OC)c1`: the Activity in experiment [9] was 92%; in [10], 83%; in experiment [11], 67%; in [12], 84%; in [14] it was 80%; in experiment [15] it was 85%. Also, in experiment [13], the inhibition (in general, the change of the read-out against control, counted positive when it falls) was determined as 69%.

As for `COc1ccc(/C=C/C(=O)Nc2cc(-c3[nH]c([S+](C)[O-])nc3-c3ccc(F)cc3)ccn2)c(OC)c1` (stereo not given), the Activity in experiment [9] turned out to be 98%; in experiment [10], 88%; in [11], 74%; in [12], 97%; in [14], 88%; in experiment [15] it was 88%. The inhibition in experiment [13] came out at 88%.
